Assay results as given in ChEMBL document CHEMBL5104202, “Structure-Uptake Relationship Studies of Oxazolidinones in Gram-Negative ESKAPE Pathogens” (J Med Chem, 2022).
≈ marks a conversion by molar mass, not a printed value.

Tests used:
[1] = tested on: Klebsiella pneumoniae; test: Antibacterial activity against multidrug resistant Klebsiella pneumoniae ATCC43816 assessed as inhibition of bacterial growth incubated for 24 hrs in M9-MOPS medium by twofold serial dilution method; assay type: functional
[2] = tested on: Klebsiella pneumoniae; test: Antibacterial activity against multidrug resistant Klebsiella pneumoniae ATCC43816 assessed as inhibition of bacterial growth incubated for 24 hrs in MHI medium by twofold serial dilution method; assay type: functional
[3] = tested on: Klebsiella aerogenes; test: Antibacterial activity against multidrug resistant Klebsiella aerogenes ATCC13048 assessed as inhibition of bacterial growth incubated for 24 hrs in M9-MOPS medium by twofold serial dilution method; assay type: functional
[4] = tested on: Klebsiella pneumoniae; test: Antibacterial activity against multidrug resistant Klebsiella pneumoniae ATCC13883 assessed as inhibition of bacterial growth incubated for 24 hrs in M9-MOPS medium by twofold serial dilution method; assay type: functional
[5] = tested on: Klebsiella pneumoniae; test: Antibacterial activity against multidrug resistant Klebsiella pneumoniae ATCC13883 assessed as inhibition of bacterial growth incubated for 24 hrs in MHI medium by twofold serial dilution method; assay type: functional
[6] = tested on: Pseudomonas aeruginosa; test: Antibacterial activity against multidrug resistant Pseudomonas aeruginosa BAA 2109 assessed as inhibition of bacterial growth incubated for 24 hrs in […] medium by twofold serial dilution method; assay type: functional
[7] = tested on: Pseudomonas aeruginosa; test: Antibacterial activity against multidrug resistant Pseudomonas aeruginosa BAA 2109 assessed as inhibition of bacterial growth incubated for 24 hrs in MHI medium by twofold serial dilution method; assay type: functional
[8] = tested on: Pseudomonas aeruginosa; test: Antibacterial activity against multidrug resistant Pseudomonas aeruginosa BAA 2108 assessed as inhibition of bacterial growth incubated for 24 hrs in M9-MOPS medium by twofold serial dilution method; assay type: functional
[9] = tested on: Pseudomonas aeruginosa; test: Antibacterial activity against multidrug resistant Pseudomonas aeruginosa BAA 2108 assessed as inhibition of bacterial growth incubated for 24 hrs in MHI medium by twofold serial dilution method; assay type: functional
[10] = tested on: Acinetobacter baumannii; test: Antibacterial activity against multidrug resistant Acinetobacter baumannii Ab5075 assessed as inhibition of bacterial growth incubated for 24 hrs in M9-MOPS medium by twofold serial dilution method; assay type: functional
[11] = tested on: Acinetobacter baumannii; test: Antibacterial activity against multidrug resistant Acinetobacter baumannii Ab5075 assessed as inhibition of bacterial growth incubated for 24 hrs in MHI medium by twofold serial dilution method; assay type: functional
[12] = tested on: Acinetobacter baumannii; test: Antibacterial activity against multidrug resistant Acinetobacter baumannii AYE assessed as inhibition of bacterial growth incubated for 24 hrs in M9-MOPS medium by twofold serial dilution method; assay type: functional
[13] = tested on: Acinetobacter baumannii; test: Antibacterial activity against multidrug resistant Acinetobacter baumannii AYE assessed as inhibition of bacterial growth incubated for 24 hrs in MHI medium by twofold serial dilution method; assay type: functional
[14] = tested on: Acinetobacter baumannii; test: Antibacterial activity against efflux pump lacking Acinetobacter baumannii assessed as inhibition of bacterial growth; assay type: functional, organism-based
[15] = tested on: Acinetobacter baumannii; test: Antibacterial activity against efflux pump lacking/recombinant OM pore producing Acinetobacter baumannii assessed as inhibition of bacterial growth; assay type: functional, organism-based
[16] = tested on: Acinetobacter baumannii; test: Antibacterial activity against recombinant OM pore producing Acinetobacter baumannii assessed as inhibition of bacterial growth; assay type: functional, organism-based
[17] = tested on: Acinetobacter baumannii; test: Antibacterial activity against wild type Acinetobacter baumannii assessed as inhibition of bacterial growth; assay type: functional, organism-based
[18] = tested on: Escherichia coli; test: Antibacterial activity against wild type Escherichia coli assessed as inhibition of bacterial growth; assay type: functional, organism-based
[19] = tested on: Escherichia coli; test: Antibacterial activity against recombinant OM pore producing Escherichia coli assessed as inhibition of bacterial growth; assay type: functional, organism-based
[20] = tested on: Escherichia coli; test: Antibacterial activity against efflux pump lacking Escherichia coli assessed as inhibition of bacterial growth; assay type: functional, organism-based
[21] = tested on: Escherichia coli; test: Antibacterial activity against efflux pump lacking/recombinant OM pore producing Escherichia coli assessed as inhibition of bacterial growth; assay type: functional, organism-based
[22] = tested on: Pseudomonas aeruginosa; test: Antibacterial activity against wild type Pseudomonas aeruginosa assessed as inhibition of bacterial growth; assay type: functional, organism-based
[23] = tested on: Pseudomonas aeruginosa; test: Antibacterial activity against recombinant OM pore producing Pseudomonas aeruginosa assessed as inhibition of bacterial growth; assay type: functional, organism-based
[24] = tested on: Pseudomonas aeruginosa; test: Antibacterial activity against efflux pump lacking Pseudomonas aeruginosa assessed as inhibition of bacterial growth; assay type: functional, organism-based
[25] = tested on: Pseudomonas aeruginosa; test: Antibacterial activity against efflux pump lacking/recombinant OM pore producing Pseudomonas aeruginosa assessed as inhibition of bacterial growth; assay type: functional, organism-based
[26] = tested on: Acinetobacter baumannii; test: Antibacterial activity against efflux pump lacking/recombinant OM pore producing Acinetobacter baumannii incubated for 24 hrs by twofold serial dilution method; assay type: functional
Procedure, shortened: (§1)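 MICs by twofold serial dilution in 96-well plates from 10 mM DMSO stocks. Cultures grown in the indicated media; for E. coli, A. baumannii and P. aeruginosa, inducers were 0.1% arabinose, 1% arabinose and 0.1 mM IPTG respectively.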

[27] = tested on: Escherichia coli; test: Antibacterial activity against efflux pump lacking/recombinant OM pore producing Escherichia coli incubated for 24 hrs by twofold serial dilution method; assay type: functional
Procedure, shortened: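 E. coli efflux-knockout/hyperporinated strain grown in M9 medium with 50 mM MOPS (pH 7.2) and 0.2% xylose. OM pore induced with 0.1% arabinose. Compounds come from 10 mM DMSO stocks and are twofold serially diluted in 96-well plates.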

[28] = tested on: Pseudomonas aeruginosa; test: Antibacterial activity against efflux pump lacking/recombinant OM pore producing Pseudomonas aeruginosa incubated for 24 hrs by twofold serial dilution method; assay type: functional; procedure, shortened: as §1
[29] = tested on: Escherichia coli; test: Antibacterial activity against Escherichia coli SQ110 DTC G2032A incubated for 24 hrs by twofold serial dilution method; assay type: functional
Procedure, shortened: (§2)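 E. coli SQDTC (TolC-deficient, single rRNA operon) carrying LZD-resistant 23S rRNA substitutions. Compounds come from 10 mM DMSO stocks and are twofold serially diluted in 96-well plates.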

[30] = tested on: Staphylococcus aureus; test: Antibacterial activity against Staphylococcus aureus ATCC 25923 incubated for 24 hrs by twofold serial dilution method; assay type: functional; procedure, shortened: as §1
[31] = tested on: Escherichia coli; test: Antibacterial activity against Escherichia coli SQ110 DTC incubated for 24 hrs by twofold serial dilution method; assay type: functional; procedure, shortened: as §1
[32] = tested on: Escherichia coli; test: Antibacterial activity against Escherichia coli SQ110 incubated for 24 hrs by twofold serial dilution method; assay type: functional; procedure, shortened: as §1
[33] = tested on: Escherichia coli; test: Antibacterial activity against Escherichia coli SQ110 DTC C2610A incubated for 24 hrs by twofold serial dilution method; assay type: functional; procedure, shortened: as §2
[34] = tested on: Klebsiella pneumoniae; test: Antibacterial activity against multidrug resistant Klebsiella pneumoniae ATCC43816 assessed as inhibition of bacterial growth incubated for 24 hrs in MHI medium by twofold serial dilution method; details: ATCC43816, 24 h
[35] = tested on: Pseudomonas aeruginosa; test: Selectivity ratio of IC50 for efflux pump lacking Pseudomonas aeruginosa to IC50 for efflux pump lacking/OM pore producing Pseudomonas aeruginosa; assay type: functional
Procedure, shortened: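 OM impact ratio (E/PE) is the M9-MOPS growth IC50 in the efflux-lacking strain divided by that in the efflux-lacking/pore-producing strain.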

[36] = tested on: Pseudomonas aeruginosa; test: Selectivity ratio of IC50 for OM pore producing Pseudomonas aeruginosa to IC50 for efflux pump lacking/OM pore producing Pseudomonas aeruginosa; assay type: functional
Procedure, shortened: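 Efflux impact ratio (P/PE) is the M9-MOPS growth IC50 in the pore-producing strain divided by that in the efflux-lacking/pore-producing strain.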

O=C1O[C@@H](CO)CN1c1ccc(-c2cccnc2)c(F)c1
MIC [1]: > 200 µM | MIC [2]: > 200 µM | MIC [3]: 200 µM (≈ 57.7 µg/mL) | MIC [4]: 200 µM (≈ 57.7 µg/mL) | MIC [5]: > 200 µM | MIC [6]: > 200 µM | MIC [7]: > 200 µM | MIC [8]: > 200 µM | MIC [9]: > 200 µM | MIC [10]: 100 µM (≈ 28.8 µg/mL) | MIC [11]: > 200 µM | MIC [12]: 100 µM (≈ 28.8 µg/mL) | MIC [13]: > 200 µM | IC50 [14]: 4.3 µM | IC50 [15]: 4.3 µM | IC50 [16]: 19 µM | IC50 [17]: 19 µM | IC50 [18]: > 100 µM | IC50 [19]: 14.5 µM | IC50 [20]: 2.8 µM | IC50 [21]: 3.2 µM | IC50 [22]: > 100 µM | IC50 [23]: 75.3 µM | IC50 [24]: 4.7 µM | IC50 [25]: 6 µM | MIC [26]: 12.5 µM | MIC [27]: 25 µM | MIC [28]: 6.25 µM | MIC [29]: 50 µM (≈ 14.4 µg/mL) | MIC [30]: 1.56 µM (≈ 0.45 µg/mL) | MIC [31]: 12.5 µM (≈ 3.6 µg/mL) | MIC [32]: > 100 µM | MIC [33]: 25 µM (≈ 7.21 µg/mL) | MIC [34]: > 200 µM

C[n+]1ccc(-c2ccc(-c3ccc(N4C[C@H](CO)OC4=O)cc3F)cc2)cc1
MIC [1]: > 200 µM | MIC [2]: > 200 µM | MIC [3]: 50 µM | MIC [4]: 100 µM | MIC [5]: > 200 µM | MIC [6]: > 200 µM | MIC [7]: > 200 µM | MIC [8]: > 200 µM | MIC [9]: > 200 µM | MIC [10]: 200 µM | MIC [11]: > 200 µM | MIC [12]: > 200 µM | MIC [13]: > 200 µM | IC50 [14]: 64 µM | IC50 [15]: 10.8 µM | IC50 [16]: 10 µM | IC50 [17]: > 100 µM | IC50 [18]: 15.4 µM | IC50 [19]: 1.7 µM | IC50 [20]: 0.5 µM | IC50 [21]: 0.5 µM | IC50 [22]: > 100 µM | IC50 [23]: > 100 µM | IC50 [24]: > 100 µM | IC50 [25]: > 100 µM | MIC [26]: 50 µM | MIC [27]: 12.5 µM | MIC [28]: 12.5 µM | MIC [29]: 25 µM | MIC [30]: 12.5 µM | MIC [31]: 3.12 µM | MIC [32]: > 100 µM | MIC [33]: 12.5 µM | MIC [34]: > 200 µM

CC(=O)NC[C@H]1CN(c2ccc(N3CCOCC3)c(F)c2)C(=O)O1 [LINEZOLID]
MIC [1]: > 200 µM | MIC [2]: > 200 µM | MIC [3]: > 200 µM | MIC [4]: ≥ 200 µM | MIC [5]: > 200 µM | MIC [6]: > 200 µM | MIC [7]: > 200 µM | MIC [8]: > 200 µM | MIC [9]: > 200 µM | MIC [10]: ≥ 200 µM | MIC [11]: > 200 µM | MIC [12]: 200 µM (≈ 67.5 µg/mL) | MIC [13]: > 200 µM | IC50 [14]: 4.9 µM | IC50 [15]: 4 µM | IC50 [16]: 9.2 µM | IC50 [17]: 33.4 µM | IC50 [18]: > 100 µM | IC50 [19]: 18 µM | IC50 [20]: 8.7 µM | IC50 [21]: 9.3 µM | IC50 [22]: > 100 µM | IC50 [23]: 19.8 µM | IC50 [24]: 24.7 µM | IC50 [25]: 1.7 µM | MIC [26]: 25 µM | MIC [27]: 25 µM | MIC [28]: 12.5 µM | MIC [29]: > 100 µM | MIC [30]: 6.25 µM (≈ 2.11 µg/mL) | MIC [31]: 25 µM (≈ 8.43 µg/mL) | MIC [32]: > 100 µM | MIC [33]: 50 µM (≈ 16.9 µg/mL) | Ratio IC50 [35]: 15 | Ratio IC50 [36]: 12 | MIC [34]: > 200 µM

O=C(O)c1ccc(-c2ccc(N3C[C@H](CO)OC3=O)cc2F)cc1
IC50 [14]: 12.8 µM | IC50 [15]: 10.2 µM | IC50 [16]: 55.5 µM | IC50 [17]: > 100 µM | IC50 [18]: > 100 µM | IC50 [19]: > 100 µM | IC50 [20]: 54 µM | IC50 [21]: 2.6 µM | IC50 [22]: > 100 µM | IC50 [23]: > 100 µM | IC50 [24]: > 100 µM | IC50 [25]: 8.9 µM | MIC [26]: 50 µM | MIC [27]: 12.5 µM | MIC [28]: > 100 µM | MIC [29]: 50 µM (≈ 16.6 µg/mL) | MIC [30]: 6.25 µM (≈ 2.07 µg/mL) | MIC [31]: 25 µM (≈ 8.28 µg/mL) | MIC [32]: > 100 µM | MIC [33]: 25 µM (≈ 8.28 µg/mL)
